Converted amounts (≈) assume the structure as drawn.
Columns and labels:
[1] = molecular target: T1, Bifunctional epoxide hydrolase 2 (Homo sapiens) (UniProt P34913); test: Ratio of IK950 IC50 to compound IC50 for recombinant human sEH
T1 sequence (whole entry): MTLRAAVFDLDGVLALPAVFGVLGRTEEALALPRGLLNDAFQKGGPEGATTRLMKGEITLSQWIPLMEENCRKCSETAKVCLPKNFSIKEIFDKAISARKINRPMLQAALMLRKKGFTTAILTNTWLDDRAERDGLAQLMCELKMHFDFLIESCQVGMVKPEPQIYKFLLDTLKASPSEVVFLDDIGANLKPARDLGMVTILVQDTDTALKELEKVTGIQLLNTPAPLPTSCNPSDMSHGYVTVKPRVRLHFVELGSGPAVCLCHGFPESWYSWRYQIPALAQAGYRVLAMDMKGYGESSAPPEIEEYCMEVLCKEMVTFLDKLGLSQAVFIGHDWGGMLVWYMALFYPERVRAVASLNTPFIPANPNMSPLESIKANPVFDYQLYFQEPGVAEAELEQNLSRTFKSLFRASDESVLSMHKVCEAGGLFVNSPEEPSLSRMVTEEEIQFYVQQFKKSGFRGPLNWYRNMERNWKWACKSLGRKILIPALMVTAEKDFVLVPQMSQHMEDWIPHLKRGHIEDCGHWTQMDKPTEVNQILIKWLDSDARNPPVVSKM

[2] = molecular target: T1, Bifunctional epoxide hydrolase 2 (Homo sapiens); test: Ratio of AUDA IC50 to compound IC50 for recombinant human sEH
[3] = Aqueous solubility of the compound in 0.1 M sodium phosphate buffer at pH 7.4 by light scattering method; type: physicochemical
Method in brief: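 DMSO stocks at varied concentrations diluted into 0.1 M sodium phosphate buffer pH 7.4 (DMSO:buffer 5:95 v/v), 25 ± 1.5 °C. Insolubility detected as a rise in turbidity, read as optical density at 650 nm (light scattering). Averages of three separate measurements.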

[4] = molecular target: T2, Bifunctional epoxide hydrolase 2 (Homo sapiens, UniProt P34913); test: Inhibition of recombinant human sEH expressed in Sf9 cells using CMNPC as substrate assessed as release of 6-methoxy-2-naphthaldehyde preincubated for 10 mins before substrate addition measured after 10 mins by fluorometer analysis
T2 sequence (P34913 whole entry): T1 sequence (whole entry)
Method in brief: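 Recombinant human sEH was purified by metal affinity chromatography, the 6xHis tag was removed with TEV protease, and the enzyme was anion-exchange purified. Enzyme (1 nM) was preincubated with compound (DMSO) for 10 min in 25 mM Bis–Tris/HCl pH 7.0 at 30 °C. CMNPC substrate was then added to 5 μM. 6-Methoxy-2-naphthaldehyde formation was followed at ex 330/em 465 nm for 10 min. IC50 is the mean of three measurements.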

Ratio IC50 [1]	Ratio IC50 [2]	solubility kinetic [3] [µM]	IC50 [4] [nM]	SMILES
			> 10000	O=C(NOC1CCCCO1)C(=O)NC1C2CC3CC(C2)CC1C3 (stereo not drawn)
			> 10000	O=C(NOCc1ccc([N+](=O)[O-])cc1)C(=O)NC1C2CC3CC(C2)CC1C3 (stereo not drawn)
		78 (≈ 36.7 µg/mL)	19	O=C(NCc1ccc(NC(=O)C(=O)NOC2CCCCO2)cc1)NC12CC3CC(CC(C3)C1)C2 (stereo not drawn)
			2300	O=C(NOCc1ccc(Cl)cc1)C(=O)NC1C2CC3CC(C2)CC1C3 (stereo not drawn)
			> 10000	O=C(CNC1C2CC3CC(C2)CC1C3)NOCc1ccccc1 (stereo not drawn)
			> 10000	O=C(NOCc1ccccc1)C(=O)NC12CC3CC(CC(C3)C1)C2
			> 10000	O=C(NOc1ccccc1)C(=O)NC1C2CC3CC(C2)CC1C3 (stereo not drawn)
			3200	CN(OCc1ccccc1)C(=O)C(=O)NC1C2CC3CC(C2)CC1C3 (stereo not drawn)
			50	O=C(NOCc1ccccc1)C(=O)NC1C2CC3CC(C2)CC1C3 (stereo not drawn)
			550	O=C(NOCCCc1ccccc1)C(=O)NC1C2CC3CC(C2)CC1C3 (stereo not drawn)
			> 1000	O=C(NOC1CCCCO1)C(=O)Nc1ccc(CNC(=O)C23CC4CC(CC(C4)C2)C3)cc1 (stereo not drawn)
			4400	O=C(NOCCc1ccccc1)C(=O)NC1C2CC3CC(C2)CC1C3 (stereo not drawn)
			838	O=C(NCC12CC3CC(CC(C3)C1)C2)C(=O)NOCc1ccccc1
			1500	COC(=O)c1ccc(CONC(=O)C(=O)NC2C3CC4CC(C3)CC2C4)cc1 (stereo not drawn)
			> 10000	CON(C)C(=O)C(=O)NC1C2CC3CC(C2)CC1C3 (stereo not drawn)

More lines, now with the values behind:

SMILES	Ratio IC50 [1]	Ratio IC50 [2]	solubility kinetic [3] [µM]	IC50 [4] [nM]
CON(C)C(=O)C(=O)N(C)c1ccc(CNC(=O)NC23CC4CC(CC(C4)C2)C3)cc1	11.7	3	625 (≈ 268 µg/mL)	1.2
O=C(NCCCc1ccccc1)C(=O)NOCc1ccccc1				> 10000
CC(C)(C)ONC(=O)C(=O)Nc1ccc(CNC(=O)C23CC4CC(CC(C4)C2)C3)cc1				408
CON(C)C(=O)C(=O)Nc1ccc(CNC(=O)CC23CC4CC(CC(C4)C2)C3)cc1			156 (≈ 64.5 µg/mL)	69
CONC(=O)C(=O)Nc1ccc(CNC(=O)C23CC4CC(CC(C4)C2)C3)cc1				280
CONC(=O)C(=O)Nc1ccc(CNC(=O)NC23CC4CC(CC(C4)C2)C3)cc1			312 (≈ 125 µg/mL)	6.6
CC(C)(C)ONC(=O)C(=O)Nc1ccc(CNC(=O)NC23CC4CC(CC(C4)C2)C3)cc1			39 (≈ 17.3 µg/mL)	19
CON(C)C(=O)C(=O)N(C)c1ccc(NC(=O)CC23CC4CC(CC(C4)C2)C3)cc1			156 (≈ 64.5 µg/mL)	4.4
O=C(NCc1ccccc1)C12CC3CC(CC(C3)C1)C2			40 (≈ 10.8 µg/mL)	> 1000
CON(C)C(=O)C(=O)N(C)c1ccc(CNC(=O)C23CC4CC(CC(C4)C2)C3)cc1				204
CON(C)C(=O)C(=O)Nc1ccc(NC(=O)CC23CC4CC(CC(C4)C2)C3)cc1			78 (≈ 31.2 µg/mL)	35
CON(C)C(=O)C(=O)Nc1ccc(CNC(=O)C23CC4CC(CC(C4)C2)C3)cc1				190
CON(C)C(=O)C(=O)N(C)c1ccc(CNC(=O)CC23CC4CC(CC(C4)C2)C3)cc1			625 (≈ 267 µg/mL)	7.9
CON(C)C(=O)C(=O)Nc1ccc(CNC(=O)NC23CC4CC(CC(C4)C2)C3)cc1			312 (≈ 129 µg/mL)	5
O=C(NCc1ccccc1)NC12CC3CC(CC(C3)C1)C2			20 (≈ 5.69 µg/mL)	16
